In the library only some 5.6% were active in any assay of this set; here they are far more common.
UPR CHOP act = activators of apoptotic CHOP UPR arm, primary screen, cell-based, CHO-CHOP luciferase reporter, luminescence, uHTS | 0.34% of 330,000 active | activation, % at 10 µM | UPR activation; percent of tunicamycin response over DMSO baseline;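 active means at 10 µM dose, activation of 40% or more, normalized to positive control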;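 further: 100% = tunicamycin at 10 µg/mL and 0% = DMSO alone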
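System: CHO-CHOP luciferase reporter cell line | Buffer or medium: F12 medium containing 10% fetal bovine serum | Doses: One dose, 10 µM in 0.5% DMSO | Times: 6 h compound exposure at 37 °C after overnight seeding | Signal: Luciferase luminescence | Read-out: % activation vs tunicamycin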
aDG glyco act = activators of alpha-DG glycosylation, primary screen, uHTS, Pro5-aDG cells, AlphaScreen; alpha-DG glycosylation AlphaScreen (IIH6); 0% Pro5, 100% B10-LARGE cell signal; activation, % at 10 µM; 0.22% of 360,000 active; AID 624168, 2012;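 active means activation of at least 8% versus controls, or a plate z-score of at least 8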;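 further: Pro5 are CHO cells carrying HIG-tagged alpha-DG that lacks glycosylation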
GRIN3A LBD mod = binders of NR3A ligand-binding domain, primary screen, biophysical, differential scanning fluorimetry, uHTS; 2.5% of 340,000 active; AID 1259313, 2017; NR3A LBD differential scanning fluorimetry, Tm shift; 0% = protein alone, 100% = glycine-bound protein; Tm shift relative to glycine control, % at 25 µM; Glutamate receptor ionotropic, NMDA 3A (GRIN3A) ligand-binding domain;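 active means melting temperature shift of at least 10% of the positive control shift, at one fixed dose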
CHOP inh = inhibitors of CHOP promoter induction, primary screen, cell-based, unfolded protein response, luciferase reporter; CHO-K1 CHOP-promoter luciferase, tunicamycin-induced, 15-18 h; inhibition, % at 10 µM; 3.8% of 220,000 active; AID 2732, 2010;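 active means compounds that reduced the stress-induced luciferase reporter signal by more than about 70% of percent inhibition, limit read from the data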;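 further: 0% = tunicamycin plus vehicle and 100% = wells without tunicamycin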
XBP1 UPR activ = activators of adaptive XBP1 UPR arm, primary screen, cell-based, CHO-XBP1 luciferase reporter, luminescence, uHTS | IRE1-XBP1 UPR activation; percent of tunicamycin response, DMSO as zero | activation, % at 20 µM | 0.33% of 330,000 active | AID 463104, 2010;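 active means versus positive control, 20 µM dose yields 30% or more activation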;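 further: 100% = tunicamycin at 10 µg/mL and 0% = DMSO only wells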
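assay system = CHO-XBP1 luciferase reporter cells | amount = 1000 cells/well | buffer or medium = F12 plus 10% FBS | compound dosing = single point, 20 µM final compound, 1% DMSO | incubation = 16-18 h cell attachment at 37 °C, then 6 h compound exposure | detection = Steady-Glo luminescence read | controls = tunicamycin 10 µg/mL and vehicle-only wells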
MPTP block = mitochondrial permeability transition pore inhibitors, primary screen, biochemical, isolated mouse mitochondria, absorbance; Ca2+ swelling absorbance, 30 min; inhibition, % at 10 µM; 1.4% of 360,000 active; AID 602449, 2012;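 active means inhibition of 50% or more, scaled per plate between neutral and stimulator controls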;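 further: 0% = DMSO wells given calcium and 100% = 1 mM EGTA wells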
CHOP confirm = retest of CHOP induction inhibitors, confirmation, cell-based. shares compounds with CHOP inh. CHO-CHOP promoter luciferase reporter, tunicamycin-induced, luminescence. AID 504437, 2011. inhibition, % at 10 µM. 45% of 2,100 active;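 active means mean of three repeat readings of reporter signal inhibition above a set limit, cut at about 70% in these data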;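 further: 0% = tunicamycin plus vehicle and 100% = wells lacking tunicamycin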
UPR CHOP confirm = activators of apoptotic CHOP UPR arm, confirmation, cell-based, CHO-CHOP luciferase reporter, single concentration. shares compounds with UPR CHOP act. CHO-CHOP cells, CHOP-luciferase reporter luminescence; percent of tunicamycin response, DMSO as zero. activation, % at 10 µM. 64% of 1,000 active. AID 463112, 2010; in the data active means activation above about 33%;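 further: 0% = DMSO wells and 100% = tunicamycin 10 µg/mL wells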
* = called active by the depositor; . = no result given.

SMILES	UPR CHOP act	aDG glyco act	GRIN3A LBD mod	CHOP inh	XBP1 UPR activ	MPTP block	CHOP confirm	UPR CHOP confirm
N#C/C(=C\c1ccc([N+](=O)[O-])o1)C(=O)Nc1ccc(F)cc1	166*	0	-4	108*	-4	4	106*	156*
O=C(Cc1ccccc1)Nc1nc(=O)c2ccccc2s1	2	0	-2	20	0	0	.	.
CCN(CCS(=O)(=O)c1ccc(Br)cc1)Cc1nc2ccccc2c(=O)[nH]1	1	0	0	.	1	-2	.	.
Cc1ccc(Oc2c(C(N)=O)cc([N+](=O)[O-])cc2[N+](=O)[O-])cc1	64*	0	5	108*	-6	0	-16	25
O=C(NCCCN1CCOCC1)c1ccc(Sc2ccc(Br)cc2)c([N+](=O)[O-])c1	2	0	1	46	-2	-2	.	.
O=C(Cn1ncc(Cl)c(Cl)c1=O)N1CCN(S(=O)(=O)c2ccc3ccccc3c2)CC1	94*	0	-1	99*	-5	1	-25	25
CC(C)c1nnc(NC(=O)CCS(=O)(=O)c2nc(-c3cccs3)cc(C(F)(F)F)n2)s1	74*	1	2	108*	-6	2	-38	48*
Cc1cc(NC(=O)CCN2CCCCC2)ccc1Br	0	0	-1	.	-4	0	.	.
O=C(C#Cc1ccccc1)c1cccc([N+](=O)[O-])c1	293*	0	1	107*	-6	-3	-88	197*
CCSc1nnc(NC(=O)c2ccccc2)s1	3	0	-3	-155	-1	0	.	.
CCOC(=O)COc1ccc(/C=C/[N+](=O)[O-])c(OCC(=O)OCC)c1	358*	0	0	111*	-6	0	-96	-10
CC(=O)c1ccc(NC(=O)Nc2ccc([N+](=O)[O-])cc2)cc1	0	0	-1	12	2	-6	.	.
CCn1c(=O)c(C(=O)NNC(=O)c2ccccc2)c(O)c2ccccc21	1	0	-2	.	0	1	.	.
CCCCCCCSc1nsc(N)n1	-1	0	-11	4	-2	1	.	.
O=C(/C=C/c1ccc(-c2ccccc2)o1)c1ccccc1	93*	0	-8	98*	16	3	-27	7
OC(c1ccccc1)(c1nc(-c2cc(F)cc(F)c2)cs1)C(F)(F)F (stereo not given)	.	0	.	.	.	1	.	.
Cc1ccc(C)c(C(=O)Cn2ncc(Cl)c(Cl)c2=O)c1	87*	-1	0	111*	-1	-1	-24	67*
Cc1cc(C)cc(N2C(=O)CC(Sc3nnnn3-c3ccccc3)C2=O)c1 (stereo not given)	56*	0	1	102*	-5	-1	63	28
CCOC(=O)c1c(C)oc2c1c(C(c1cccnc1)N1CCOCC1)c(O)c1ccccc12 (stereo not given)	70*	2	2	107*	4	-3	-2	134*
COc1ccc(C(=O)On2c(-c3ccc(Br)cc3)nc3ccccc3c2=O)cc1	3	0	0	105*	9	9	69	.
CC(=O)Nc1ccc(OS(=O)(=O)c2ccccc2C)cc1	0	0	1	-10	2	-1	.	.
COc1cc(/C=C(/C#N)c2nc3ccccc3[nH]2)ccc1OCC(=O)Nc1ccccc1C(C)C	76*	0	6	108*	-6	1	116*	64*
CC(C)CC(=O)NC(NCC1CCCO1)C(Cl)(Cl)Cl (stereo not given)	-2	0	-2	-20	-1	2	.	.
CC1=NOC(=O)/C1=C\c1ccc(-c2cccc(Cl)c2)o1	115*	-1	-3	102*	7	4	-52	190*
N#Cc1cc([N+](=O)[O-])c(-n2nnc3ccccc32)c([N+](=O)[O-])c1	122*	0	3	107*	-6	-2	24	74*
SMILES	UPR CHOP act	aDG glyco act	GRIN3A LBD mod	CHOP inh	XBP1 UPR activ	MPTP block	CHOP confirm	UPR CHOP confirm
O=S1(=O)C=C(Sc2nc3ccccc3s2)c2ccccc21	-11	.	9	.	-4	.	115*	.
CC(NC(=O)/C(C#N)=C/c1ccc(Cl)c([N+](=O)[O-])c1)c1ccccc1 (stereo not given)	63*	.	-7	105*	-8	.	94*	-10
Cc1nnc2c(SC(C)C)nc3ccccc3n12	1	0	-1	.	7	-1	.	.
COc1cccc(NC(=O)Nc2ccccc2Br)c1	4	1	1	5	-1	29	.	.
CCCCC(=O)Nc1sc2c(c1C(=O)OCC)CCC(C=O)=C2Cl	63*	0	.	117*	33*	0	-2	33*
O=C1C=CC(=O)C(C2=C3C(=O)N(CCc4ccccc4)CC(=O)N3CCC2)=C1	131*	.	-6	105*	-3	.	-230	49*
CCCC(C)NC(=O)COC(=O)c1cccc(NS(C)(=O)=O)c1 (stereo not given)	2	0	-1	16	-2	-1	.	.
COc1ccccc1OCC(=O)NCC1CCCN(Cc2cnn(C)c2C)C1 (stereo not given)	-1	0	1	.	-3	-1	.	.
CN1C(c2ccccc2)CCOS1(=O)=O (stereo not given)	1	0	-2	.	-1	0	.	.
CCOc1ccc(NC(=O)/C=C/c2ccc(OC)cc2)c([N+](=O)[O-])c1	-1	0	-16	15	3	4	.	.
CC1(C)CC(=O)C2=C(C1)OC1=C(C(=O)CC(C)(C)C1)C2c1ccc(O)cc1O	208*	0	2	.	-5	-5	-86	-9
COCCCC1CCN(C(=O)c2cc(COc3ccc(C)nc3)on2)CC1	-1	1	1	.	-7	1	.	.
